Experiments:
[1] = biological target: T1, Translocator protein (Rattus norvegicus, UniProt P16257); assay: (§1) Displacement of [3H]-PK 11195 from rat peripheral (mitochondrial) benzodiazepine receptor
In short: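 Male CD rat (~150 g) cerebral cortex membranes washed in 50 mM phosphate-buffered saline, pH 7.4. 10 mg wet tissue incubated 120 min at 4 °C with 1 nM [3H]PK 11195 and 8–12 drug concentrations. Nonspecific binding defined with 1 μM PK 11195. Filtration, scintillation counting. IC50 by nonlinear curve fitting; triplicate points.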

[2] = biological target: T1, Translocator protein; assay: as §1; remark: listed apart in the source

T1 sequence (P16257 whole entry, looked up): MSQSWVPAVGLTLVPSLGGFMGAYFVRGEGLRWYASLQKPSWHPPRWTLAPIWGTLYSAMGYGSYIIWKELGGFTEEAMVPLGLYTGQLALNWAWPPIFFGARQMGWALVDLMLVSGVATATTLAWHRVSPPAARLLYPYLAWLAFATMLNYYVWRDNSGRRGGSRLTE

Row | IC50 [1] | SMILES | IC50 [2]
1 | 30.9 nM | CN(C)C(=O)OC1=C(c2ccccc2F)Sc2ccccc2-n2cccc21 | 31 nM
2 | 38 nM | CC(=O)OC1=C(c2ccccc2F)Sc2ccccc2-n2cccc21 | 38 nM
3 | 100000 nM | COc1ccc(C2=C(OC(=O)c3cccnc3)c3cccn3-c3ccccc3S2)cc1 | 
4 | 20.4 nM | COc1ccc(C2=C(OC(C)=O)c3cccn3-c3cccc(Cl)c3S2)cc1 | 
5 | 21.4 nM | CCCC(=O)OC1=C(c2ccccc2)Sc2ccccc2-n2cccc21 | 
6 | 7.59 nM | CC(=O)OC1=C(c2ccccc2)Sc2c(Cl)cccc2-n2cccc21 | 
7 | 66.1 nM | CCC(=O)OC1=C(c2ccccc2)Sc2ccccc2-n2cccc21 | 
8 | 29.5 nM | CCC(=O)OC1=C(c2ccc(OC)cc2)Sc2ccccc2-n2cccc21 | 
9 | 9.12 nM | COc1ccc(C2=C(OC(=O)N(C)C)c3cccn3-c3ccccc3S2)cc1 | 
10 | 28.2 nM | CC(=O)OC1=C(c2ccc(F)cc2)Sc2ccccc2-n2cccc21 | 28 nM
11 | 631 nM | COc1ccc(C2=C(OC(C)=O)c3cccn3-c3ccccc3S2(=O)=O)cc1 | 
12 | 27.5 nM | CCCC(=O)OC1=C(c2ccc(OC)cc2)Sc2ccccc2-n2cccc21 | 
13 | 57.5 nM | CS(=O)(=O)OC1=C(c2ccccc2)Sc2ccccc2-n2cccc21 | 
14 | 23.4 nM | CCCCCC(=O)OC1=C(c2ccccc2)Sc2ccccc2-n2cccc21 | 

The remaining lines, values behind:

Row | SMILES | IC50 [1] | IC50 [2]
15 | COc1ccc(C2=C(OC(=O)c3cc(OC)c(OC)c(OC)c3)c3cccn3-c3cc(C(F)(F)F)ccc3S2)cc1 | 100000 nM | 
16 | CC(=O)OC1=C(c2ccc(Cl)cc2)Sc2ccccc2-n2cccc21 | 30.2 nM | 30 nM
17 | CN(C)C(=O)OC1=C(c2ccccc2)Sc2c(Cl)cccc2-n2cccc21 | 3.98 nM | 4 nM
18 | COc1ccc(C2=C(OC(=O)c3ccncc3)c3cccn3-c3ccccc3S2)cc1 | 100000 nM | 
19 | CN(C)C(=O)OC1=C(c2ccccc2)Sc2ccccc2-n2cccc21 | 9.12 nM | 
20 | COc1ccc(C2=C(OC(=O)c3cc(OC)c(OC)c(OC)c3)c3cccn3-c3ccccc3S2)cc1 | 100000 nM | 
21 | COc1ccc(C2=C(OC(=O)c3cc(OC)c(OC)c(OC)c3)c3cccn3-c3cc(Cl)ccc3S2)cc1 | 100000 nM | 
22 | CC(=O)OC1=C(c2ccccc2)Sc2cc(C)ccc2-n2cccc21 | 112 nM | 112 nM
23 | CC(=O)OC1=C(c2ccccc2)Sc2ccc(C)cc2-n2cccc21 | 676 nM | 675 nM
24 | O=C1c2cccn2-c2ccccc2S(=O)(=O)C1c1ccccc1 (stereo not given) | 100000 nM | 
25 | CC(=O)OC1=C(c2ccccc2)Sc2ccccc2-n2cccc21 | 19.5 nM | 
26 | COc1ccc(C2=C(OC(=O)N(C)C)c3cccn3-c3cc(C(F)(F)F)ccc3S2)cc1 | 295 nM | 
27 | COc1ccc(C2=C(OC(=O)N(C)C)c3cccn3-c3cc(Cl)ccc3S2)cc1 | 166 nM | 
28 | COc1ccc(C2C(=O)c3cccn3-c3ccccc3[S+]2[O-])cc1 (stereo not given) | 22900 nM | 

Reference: ChEMBL document CHEMBL1127419, “A comparative molecular field analysis model for 6-arylpyrrolo[2,1-d] [1,5]benzothiazepines binding selectively to the mitochondrial benzodiazepine receptor” (J Med Chem, 1994)
